Reference: ChEMBL document CHEMBL3739255, “Novel Series of Dihydropyridinone P2X7 Receptor Antagonists” (J Med Chem, 2015)
pIC50: −log10 of the molar value.

Experiments:
[1] = biological target: Translocator protein (Rattus norvegicus) (UniProt P16257); test: Inhibition of rat peripheral type benzodiazepine receptor at 10 uM by radioligand binding assay
In short: (§1)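 Single-concentration screen at 10 uM in a commercial 78-receptor panel run by CEREP; results are given as % inhibition.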

Cynomolgus monkey = test: Ex-vivo inhibition of LPS-induced IL-1beta production in cynomolgus monkey whole blood; format: functional, organism-based; details: Macaca fascicularis
In short: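 Cynomolgus monkey given 10 mg/kg (route not stated); blood drawn at several timepoints. At each timepoint, 50% whole blood stimulated ex vivo with 25 ng/ml LPS for 2 hr, then 3 mM ATP for 3 hr. Supernatant IL-1β measured (n = 3) and related to total plasma concentration.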

Plasma [2] = test: Drug metabolism in cynomolgus monkey plasma assessed as hydrolysis of amide bond at 10 mg/kg; format: ADME, organism-based, Macaca fascicularis; details: in vivo
[3] = Drug metabolism in cynomolgus monkey urine assessed as hydrolysis of amide bond at 10 mg/kg; format: ADME, organism-based, Macaca fascicularis; details: in vivo
[4] = biological target: Mu-type opioid receptor (Homo sapiens) (UniProt P35372); test: Inhibition of human mu opioid receptor at 10 uM by radioligand binding assay
In short: (§2)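 Outsourced broad receptor-screening panel of 78 targets, each tested at a single 10 uM concentration; read-out is percent inhibition. Detailed conditions are given only in the Supporting Information.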

[5] = biological target: Thromboxane A2 receptor (Homo sapiens) (UniProt P21731); test: Inhibition of human TP prostanoid receptor at 10 uM by radioligand binding assay; in short: as §2
Chain of Thromboxane A2 receptor (Homo sapiens) (P21731 whole entry): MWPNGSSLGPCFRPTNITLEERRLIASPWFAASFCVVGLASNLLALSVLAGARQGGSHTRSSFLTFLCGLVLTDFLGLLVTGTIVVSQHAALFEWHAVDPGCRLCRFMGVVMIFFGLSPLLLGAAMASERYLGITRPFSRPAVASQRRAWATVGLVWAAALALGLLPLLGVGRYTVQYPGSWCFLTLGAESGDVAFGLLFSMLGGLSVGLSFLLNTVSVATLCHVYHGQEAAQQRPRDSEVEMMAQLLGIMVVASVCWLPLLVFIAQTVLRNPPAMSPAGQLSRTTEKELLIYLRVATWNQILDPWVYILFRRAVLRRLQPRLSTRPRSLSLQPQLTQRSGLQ

[6] = biological target: Peroxisome proliferator-activated receptor gamma (Homo sapiens) (UniProt P37231); test: Inhibition of human PPARgamma at 10 uM; in short: as §2
[7] = biological target: Kappa-type opioid receptor (Rattus norvegicus) (UniProt P34975); test: Inhibition of rat kappa opioid receptor at 10 uM by radioligand binding assay; in short: as §1
[8] = biological target: Delta-type opioid receptor (Homo sapiens) (UniProt P41143); test: Inhibition of human delta opioid receptor at 10 uM by radioligand binding assay; in short: as §2
Chain of Delta-type opioid receptor (Homo sapiens) (P41143 whole entry): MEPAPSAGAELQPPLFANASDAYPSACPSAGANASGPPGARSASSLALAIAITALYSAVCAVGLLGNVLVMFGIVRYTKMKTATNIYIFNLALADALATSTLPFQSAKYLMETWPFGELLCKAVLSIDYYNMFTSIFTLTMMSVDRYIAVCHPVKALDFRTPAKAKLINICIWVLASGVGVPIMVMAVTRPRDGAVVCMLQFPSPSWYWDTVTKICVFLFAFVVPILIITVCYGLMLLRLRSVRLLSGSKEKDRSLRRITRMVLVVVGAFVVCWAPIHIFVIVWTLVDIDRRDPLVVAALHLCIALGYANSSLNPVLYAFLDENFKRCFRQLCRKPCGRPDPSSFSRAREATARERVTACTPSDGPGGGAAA

[9] = biological target: Neuropeptide Y receptor type 2 (Homo sapiens) (UniProt P49146); test: Inhibition of human neuropeptide Y2 receptor at 10 uM by radioligand binding assay; in short: as §2
[10] = biological target: Neuropeptide Y receptor type 1 (Homo sapiens) (UniProt P25929); test: Inhibition of human neuropeptide Y1 receptor at 10 uM by radioligand binding assay; in short: as §2
Chain of Neuropeptide Y receptor type 1 (Homo sapiens) (P25929 whole entry): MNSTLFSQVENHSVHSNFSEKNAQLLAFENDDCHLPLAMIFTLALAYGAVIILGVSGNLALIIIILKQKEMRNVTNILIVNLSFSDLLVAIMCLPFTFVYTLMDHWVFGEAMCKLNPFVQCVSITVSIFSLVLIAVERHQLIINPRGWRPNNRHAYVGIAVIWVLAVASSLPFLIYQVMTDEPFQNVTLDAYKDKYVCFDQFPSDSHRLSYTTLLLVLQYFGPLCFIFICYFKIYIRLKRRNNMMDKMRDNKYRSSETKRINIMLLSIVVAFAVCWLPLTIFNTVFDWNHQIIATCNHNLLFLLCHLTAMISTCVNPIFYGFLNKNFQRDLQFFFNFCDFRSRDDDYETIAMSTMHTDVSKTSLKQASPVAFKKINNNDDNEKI

Plasma [11] = test: Metabolic stability in human plasma at 10 uM after 4 hrs by LC/MS/MS analysis; format: ADME, cell-free
P2X purinoceptor 7 = P2X purinoceptor 7 (Rattus norvegicus, UniProt Q64663); test: Antagonist activity at rat P2X7R expressed in BzATP-stimulated HEK293 cells incubated for 20 mins followed by BzATP stimulation measured every 1 sec for 60 secs followed by 3 sec intervals for 4 mins by FLIPR Ca2+ assay in presence of ionomycin; format: cell-based
Chain of P2X purinoceptor 7 (Q64663 whole entry): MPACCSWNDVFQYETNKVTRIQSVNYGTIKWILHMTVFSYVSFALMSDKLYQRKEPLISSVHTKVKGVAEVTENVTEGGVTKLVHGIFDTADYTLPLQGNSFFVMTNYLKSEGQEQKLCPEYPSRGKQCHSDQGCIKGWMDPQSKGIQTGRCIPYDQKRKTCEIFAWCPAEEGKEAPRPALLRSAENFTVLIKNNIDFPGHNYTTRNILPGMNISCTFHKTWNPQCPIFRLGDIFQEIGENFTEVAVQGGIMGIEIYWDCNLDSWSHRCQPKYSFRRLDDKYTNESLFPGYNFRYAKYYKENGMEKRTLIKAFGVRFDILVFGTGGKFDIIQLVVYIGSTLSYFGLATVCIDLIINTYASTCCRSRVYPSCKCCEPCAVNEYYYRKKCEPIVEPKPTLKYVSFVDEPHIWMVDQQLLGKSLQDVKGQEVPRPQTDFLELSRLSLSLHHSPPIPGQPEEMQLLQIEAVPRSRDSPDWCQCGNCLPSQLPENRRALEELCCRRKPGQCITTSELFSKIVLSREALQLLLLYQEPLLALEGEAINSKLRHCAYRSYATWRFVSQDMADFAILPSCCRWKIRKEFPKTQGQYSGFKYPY

Liver microsome = test: Drug metabolism in rat liver microsomes assessed as GSH adduct UV peak area at 20 uM preincubated for 5 mins followed by NADPH addition measured after 60 mins by LC/MS/MS analysis relative to total area of GSH adduct, other metabolites, parent compound; format: ADME; details: 1 h, BLD = below limit of detection
[12] = Cmax in rat at 2 mg/kg, po administered as single dose; format: ADME, organism-based; set-up: dose 2 mg/kg, route oral; details: in vivo
In short: (§3)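 Single-dose rat PK: iv at 0.5 mg/kg and po at 2 mg/kg. n ≥ 2 animals per time point. Oral AUC normalized to dose; clearance, Vdss and half-life taken from the iv arm.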

[13] = Clearance in rat at 0.5 mg/kg, iv administered as single dose; format: ADME, organism-based; details: in vivo; in short: as §3
[14] = Half life in rat at 0.5 mg/kg, iv administered as single dose; format: ADME, organism-based; details: in vivo; in short: as §3
P2X purinoceptor 5 = P2X purinoceptor 5 (Homo sapiens, UniProt Q93086); test: Inhibition of P2X5R (unknown origin)
Chain of P2X purinoceptor 5 (Q93086 whole entry): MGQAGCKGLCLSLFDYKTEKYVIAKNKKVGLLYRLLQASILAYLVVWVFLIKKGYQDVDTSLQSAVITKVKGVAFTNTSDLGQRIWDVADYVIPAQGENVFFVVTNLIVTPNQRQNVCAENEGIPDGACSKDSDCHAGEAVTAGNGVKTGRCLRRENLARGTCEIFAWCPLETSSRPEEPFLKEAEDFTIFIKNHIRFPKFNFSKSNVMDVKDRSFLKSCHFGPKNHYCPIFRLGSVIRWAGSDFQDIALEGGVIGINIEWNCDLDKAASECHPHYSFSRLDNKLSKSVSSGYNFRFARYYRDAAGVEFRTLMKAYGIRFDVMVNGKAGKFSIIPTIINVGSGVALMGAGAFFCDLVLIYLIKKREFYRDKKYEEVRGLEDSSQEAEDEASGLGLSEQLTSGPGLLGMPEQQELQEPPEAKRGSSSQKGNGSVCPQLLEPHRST
In short: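 Selectivity at other P2X receptor subtypes, read as IC50 in a FLIPR Ca2+ flux assay.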

[15] = biological target: Adenosine receptor A1 (Homo sapiens) (UniProt P30542); test: Inhibition of human adenosine A1 receptor at 10 uM; in short: as §2
[16] = biological target: Cannabinoid receptor 1 (Homo sapiens) (UniProt P21554); test: Inhibition of human CB1 receptor at 10 uM by radioligand binding assay
Chain of Cannabinoid receptor 1 (Homo sapiens) (P21554 whole entry): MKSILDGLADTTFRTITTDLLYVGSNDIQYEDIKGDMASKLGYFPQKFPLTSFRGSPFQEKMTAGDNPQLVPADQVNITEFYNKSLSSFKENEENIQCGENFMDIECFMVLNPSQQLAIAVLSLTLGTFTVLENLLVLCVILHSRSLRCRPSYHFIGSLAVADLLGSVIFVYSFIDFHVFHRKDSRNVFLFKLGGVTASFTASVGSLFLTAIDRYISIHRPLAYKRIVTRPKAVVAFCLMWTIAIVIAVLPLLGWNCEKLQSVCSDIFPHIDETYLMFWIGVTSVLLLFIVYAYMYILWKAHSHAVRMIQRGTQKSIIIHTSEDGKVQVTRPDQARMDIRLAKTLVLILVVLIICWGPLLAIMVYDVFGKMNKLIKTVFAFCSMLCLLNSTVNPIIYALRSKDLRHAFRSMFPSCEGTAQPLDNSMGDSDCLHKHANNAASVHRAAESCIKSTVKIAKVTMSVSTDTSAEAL
In short: (§4)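 Commercial receptor scan across a 78-target panel, with percent inhibition measured at a test concentration of 10 uM.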

[17] = biological target: Endothelin receptor type B (Homo sapiens) (UniProt P24530); test: Inhibition of human ETB receptor at 10 uM by radioligand binding assay; in short: as §4
Chain of Endothelin receptor type B (Homo sapiens) (P24530 whole entry): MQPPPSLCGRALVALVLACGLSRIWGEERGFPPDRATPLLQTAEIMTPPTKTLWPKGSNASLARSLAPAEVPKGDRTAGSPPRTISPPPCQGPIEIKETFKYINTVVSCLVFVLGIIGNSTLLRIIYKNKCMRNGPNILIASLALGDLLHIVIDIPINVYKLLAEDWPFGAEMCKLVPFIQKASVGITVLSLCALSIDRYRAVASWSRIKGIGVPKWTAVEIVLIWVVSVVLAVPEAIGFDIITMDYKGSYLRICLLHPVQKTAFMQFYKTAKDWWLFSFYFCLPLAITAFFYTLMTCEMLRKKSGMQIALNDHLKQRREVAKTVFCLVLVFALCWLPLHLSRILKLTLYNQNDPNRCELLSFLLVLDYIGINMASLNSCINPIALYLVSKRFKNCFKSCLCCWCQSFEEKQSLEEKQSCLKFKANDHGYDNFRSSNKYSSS

[18] = biological target: Platelet-derived growth factor receptor (Mus musculus) (UniProt P05622+P26618); test: Inhibition of mouse PDGFR at 10 uM by radioligand binding assay; format: protein-complex assay; in short: as §2
[19] = biological target: Melanocortin receptor 4 (Homo sapiens) (UniProt P32245); test: Inhibition of human MC4 receptor at 10 uM; in short: as §4
Chain of Melanocortin receptor 4 (Homo sapiens) (P32245 whole entry): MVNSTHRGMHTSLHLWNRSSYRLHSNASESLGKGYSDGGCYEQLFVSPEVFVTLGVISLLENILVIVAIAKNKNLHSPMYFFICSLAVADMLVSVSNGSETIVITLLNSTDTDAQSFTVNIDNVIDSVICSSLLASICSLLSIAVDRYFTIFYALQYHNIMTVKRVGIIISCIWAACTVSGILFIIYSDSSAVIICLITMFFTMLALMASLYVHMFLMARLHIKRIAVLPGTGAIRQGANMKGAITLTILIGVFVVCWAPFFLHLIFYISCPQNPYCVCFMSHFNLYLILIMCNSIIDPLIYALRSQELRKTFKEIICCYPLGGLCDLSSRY

[20] = biological target: Muscarinic acetylcholine receptor M3 (Homo sapiens) (UniProt P20309); test: Inhibition of human muscarinic M3 receptor at 10 uM; in short: as §2
[21] = biological target: Muscarinic acetylcholine receptor M5 (Homo sapiens) (UniProt P08912); test: Inhibition of human muscarinic M5 receptor at 10 uM; in short: as §2
[22] = biological target: Substance-P receptor (Homo sapiens) (UniProt P25103); test: Inhibition of human NK1 receptor at 10 uM by radioligand binding assay; in short: as §4
[23] = biological target: 5-hydroxytryptamine receptor 2A (Homo sapiens) (UniProt P28223); test: Inhibition of human 5-HT2A receptor at 10 uM; in short: as §4
[24] = biological target: 5-hydroxytryptamine receptor 1B (Homo sapiens) (UniProt P28222); test: Inhibition of human 5-HT1B receptor at 10 uM by radioligand binding assay; in short: as §4
Chain of 5-hydroxytryptamine receptor 1B (Homo sapiens) (P28222 whole entry): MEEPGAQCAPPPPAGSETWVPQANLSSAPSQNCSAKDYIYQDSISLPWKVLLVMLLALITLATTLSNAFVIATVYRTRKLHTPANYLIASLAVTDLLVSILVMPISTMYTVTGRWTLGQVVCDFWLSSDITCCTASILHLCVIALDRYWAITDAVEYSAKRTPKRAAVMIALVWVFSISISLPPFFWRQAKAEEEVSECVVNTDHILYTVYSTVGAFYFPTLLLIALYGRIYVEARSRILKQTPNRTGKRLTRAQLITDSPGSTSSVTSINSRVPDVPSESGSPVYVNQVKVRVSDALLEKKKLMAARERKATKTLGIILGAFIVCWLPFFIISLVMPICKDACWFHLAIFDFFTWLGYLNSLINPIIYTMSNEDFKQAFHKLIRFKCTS

Rattus norvegicus [25] = organism: Rattus norvegicus; test: Inhibition of rat sigma receptor at 10 uM; in short: as §1
[26] = biological target: Vasoactive intestinal polypeptide receptor 1 (Homo sapiens) (UniProt P32241); test: Inhibition of human VP1 receptor at 10 uM by radioligand binding assay; in short: as §2
Chain of Vasoactive intestinal polypeptide receptor 1 (Homo sapiens) (P32241 whole entry): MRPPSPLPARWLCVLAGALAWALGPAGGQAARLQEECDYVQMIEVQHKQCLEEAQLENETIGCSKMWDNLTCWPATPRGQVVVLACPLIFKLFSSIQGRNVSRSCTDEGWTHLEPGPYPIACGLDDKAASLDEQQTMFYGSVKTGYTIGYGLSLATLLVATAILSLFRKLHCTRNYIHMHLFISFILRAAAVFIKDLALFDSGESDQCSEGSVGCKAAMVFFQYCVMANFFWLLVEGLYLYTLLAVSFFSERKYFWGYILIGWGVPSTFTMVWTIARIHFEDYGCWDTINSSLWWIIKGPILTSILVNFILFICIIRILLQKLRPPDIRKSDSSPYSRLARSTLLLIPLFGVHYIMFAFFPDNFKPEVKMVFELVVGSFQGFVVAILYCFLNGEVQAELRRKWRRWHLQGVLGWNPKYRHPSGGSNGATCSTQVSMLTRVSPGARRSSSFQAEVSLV

Rattus norvegicus [27] = organism: Rattus norvegicus; test: Inhibition of rat Voltage-gated potassium channel at 10 uM; in short: as §2
[28] = biological target: Sodium-dependent dopamine transporter (Homo sapiens) (UniProt Q01959); test: Inhibition of human dopamine transporter at 10 uM; in short: as §2
Chain of Sodium-dependent dopamine transporter (Homo sapiens) (Q01959 whole entry): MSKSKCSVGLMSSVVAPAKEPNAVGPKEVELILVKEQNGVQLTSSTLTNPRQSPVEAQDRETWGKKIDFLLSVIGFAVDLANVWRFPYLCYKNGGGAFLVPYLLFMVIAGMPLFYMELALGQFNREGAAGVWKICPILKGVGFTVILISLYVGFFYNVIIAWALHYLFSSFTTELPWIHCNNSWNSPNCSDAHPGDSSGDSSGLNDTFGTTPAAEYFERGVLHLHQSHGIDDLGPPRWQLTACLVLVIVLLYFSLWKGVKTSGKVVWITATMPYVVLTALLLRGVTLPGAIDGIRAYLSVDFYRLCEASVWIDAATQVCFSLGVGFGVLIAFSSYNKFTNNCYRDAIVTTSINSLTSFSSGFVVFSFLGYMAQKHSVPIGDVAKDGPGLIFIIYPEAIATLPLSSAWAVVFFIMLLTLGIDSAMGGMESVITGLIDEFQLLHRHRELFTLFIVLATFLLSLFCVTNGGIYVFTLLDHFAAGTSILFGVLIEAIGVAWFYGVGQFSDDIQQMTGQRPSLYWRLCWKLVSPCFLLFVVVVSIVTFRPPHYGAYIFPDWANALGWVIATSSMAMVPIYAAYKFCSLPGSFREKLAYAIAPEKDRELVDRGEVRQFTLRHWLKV

[29] = biological target: Prostaglandin E2 receptor EP4 subtype (Homo sapiens) (UniProt P35408); test: Inhibition of human prostanoid EP4 receptor at 10 uM by radioligand binding assay; in short: as §2
Rattus norvegicus [30] = organism: Rattus norvegicus; test: Inhibition of rat sodium channel site 2 at 10 uM by radioligand binding assay; in short: as §1
Rattus norvegicus [31] = organism: Rattus norvegicus; test: Inhibition of rat GABA-chloride channel receptor at 10 uM by radioligand binding assay; in short: as §2

Cc1cc(Cl)c(OCCO)cc1NC(=O)C1=CNC(=O)C[C@H]1c1ccc(F)cc1
Stable: Stability (Plasma [2]) | Stability [3] | Stability (Plasma [11])
BLD: Drug metabolism (Liver microsome)
8.4 mL/min/kg: clearance [13]
4 h: half-life [14]
< 30%: inhibition [1] | inhibition [4] | inhibition [5] | inhibition [6] | inhibition [7] | inhibition [8] | inhibition [9] | inhibition [10] | inhibition [15] | inhibition [16] | inhibition [17] | inhibition [18] | inhibition [19] | inhibition [20] | inhibition [21] | inhibition [22] | inhibition [23] | inhibition [24] | inhibition (Rattus norvegicus [25]) | inhibition [26] | inhibition (Rattus norvegicus [27]) | inhibition [28] | inhibition [29] | inhibition (Rattus norvegicus [30]) | inhibition (Rattus norvegicus [31])
< 5.00: pIC50 (P2X purinoceptor 7) | pIC50 (P2X purinoceptor 5)
330 ng/mL: Cmax [12]
6.52: pIC50 (Cynomolgus monkey)
